Screening results deposited in PubChem BioAssay by several laboratories.
PostGolgi yeast: growth inhibition of a yeast mutant, post-Golgi transport screen | inhibition, % at 10 µM | 98,000 compounds, 0.9% hits | post-Golgi transport phenotypic cell assay;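 further: yeast cells grown in 1536-well plates; yeast grown about 18 h at 30C before absorbance read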
HIV Rev-RRE inh: disrupts HIV-1 Rev binding to RRE RNA; Rev peptide-RRE RNA binding, FRET; 97,000 compounds, 0.79% hits; inhibition, % at 8 µM; AID 704;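 active means inhibition above the screen-wide mean plus 3 SD, cut at about 35% in these data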;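 further: 0% = median DMSO wells and 100% = median Neomycin B control wells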
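Test system: Cy5-tagged RRE RNA duplex with fluorescein-tagged Rev peptide | Read-out: % inhibition of FRET ratio versus controls | Probe or stimulus: Labelled Rev peptide | Incubation: 5 min RNA-compound premix plus 15 min binding step, 25 °C | Technique: FRET fluorescence readout | Benchmarks: DMSO low control, neomycin B high control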
PostGolgi ctrl: inhibits growth of the yeast control strain; efflux-deficient yeast background strain, growth absorbance A615, 16 h; inhibition, % at 10 µM; 98,000 compounds, 5% hits
PLK1 PBD inh: Plk1 (human) PBD binding inhibition; 97,000 compounds, 0.13% hits; Plk1 PBD phosphopeptide binding, fluorescence polarization; AID 693; inhibition, %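 (tested at about 20 µM)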; in the data active means inhibition above about 34%, passing the limit was not always enough
EphB4 ephrin blk: blocks human EphB4 binding to ephrin-B2; P54760; EphB4 LBD / TNYL-RAW-Alexa532 peptide, fluorescence polarization; inhibition, % at 7 µM; 97,000 compounds, 0.15% hits; AID 720;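 active means inhibition above the screen-wide mean inhibition plus 3 SD, cut at about 15% in these data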;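 further: 0% = DMSO wells and 100% = excess unlabeled TNYL-RAW peptide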
PLK1 inh: blocks human PLK1 kinase activity; P53350; recombinant PLK1 kinase, TR-FRET peptide phosphorylation; inhibition, % at 10 µM; 97,000 compounds, 0.53% hits; AID 619;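 active means inhibition of 50% or more in the single-concentration screen; inactive means inhibition below 50%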;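 further: 0% = DMSO max control and 100% = H-89 dihydrochloride min control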
The depositor's hits bear a star. An excerpt weighted towards active compounds, which were near 6.4% of everything screened. Unless noted, no stated cut-off is given here; in the data, active means inhibition above about 30%; inactive means the rest.

Screening O=C(Nc1ccc2c(c1)OCCO2)c1cc(-n2cnnc2)ccc1Cl returned PostGolgi yeast -3.1, HIV Rev-RRE inh 8.5, PostGolgi ctrl 10.8, PLK1 PBD inh -4.4, EphB4 ephrin blk -2.9 and PLK1 inh -6.9.
`COc1ccccc1C(=O)NCCc1nc2ccccc2[nH]1` gave PostGolgi yeast -1.7, HIV Rev-RRE inh 2.7, PostGolgi ctrl -5.5, PLK1 PBD inh -3.2, EphB4 ephrin blk 0.8 and PLK1 inh -11.4.
Screening O=C(CN1CCCC1)N1c2ccccc2Sc2ccccc21 returned PostGolgi yeast 1.5, HIV Rev-RRE inh -1.8, PostGolgi ctrl 2.0, PLK1 PBD inh 6.0, EphB4 ephrin blk -3.8 and PLK1 inh 6.9.
`Cc1cc(C(F)F)n2ncc(C(=O)NCCc3ccc(Cl)cc3)c2n1` gave PostGolgi yeast 2.7, HIV Rev-RRE inh 16.4, PostGolgi ctrl 49.3*, PLK1 PBD inh -18.8, EphB4 ephrin blk -3.6 and PLK1 inh -4.5.
`Cc1ccc(C)c(N2CCN(c3nnnn3-c3ccccc3)CC2)c1` gave PostGolgi yeast -2.7, HIV Rev-RRE inh 10.7, PostGolgi ctrl 16.6, PLK1 PBD inh 11.7, EphB4 ephrin blk 1.5 and PLK1 inh -6.4.
`CCn1c(=O)cc(SCC(=O)NCCN2CCN(Cc3ccccc3)CC2)c2ccccc21` gave PostGolgi yeast 0.6, HIV Rev-RRE inh 8.3, PostGolgi ctrl 34.2*, PLK1 PBD inh 11.4, EphB4 ephrin blk -10.0 and PLK1 inh -7.4.
`Cc1ccc(C)c(N2CCN(S(=O)(=O)c3c(C)noc3/C=C/N(C)C)CC2)c1` gave PostGolgi yeast 0.3, HIV Rev-RRE inh -0.6, PostGolgi ctrl 12.6, PLK1 PBD inh -6.8, EphB4 ephrin blk -6.5 and PLK1 inh -4.8.
Screening Cc1ccc(NCc2nnc(SCc3ccc(C#N)cc3)n2Cc2ccco2)c(C)c1 returned PostGolgi yeast 49.5*, HIV Rev-RRE inh 3.8, PostGolgi ctrl 39.9*, PLK1 PBD inh 7.8, EphB4 ephrin blk 1.8 and PLK1 inh -8.4.
CCCCOC(=O)C(C#N)c1nc2ccccc2nc1N1CCOCC1 (centres undefined) was read as PostGolgi yeast 0.3, HIV Rev-RRE inh 10.9, PostGolgi ctrl 37.1*, PLK1 PBD inh -27.7, EphB4 ephrin blk 6.6 and PLK1 inh 3.0.
Screening N#Cc1nc(-c2cccs2)oc1NCC1CCCO1 (centres undefined) returned PostGolgi yeast 6.3, HIV Rev-RRE inh 6.3, PostGolgi ctrl 38.9*, PLK1 PBD inh -5.3, EphB4 ephrin blk -2.6 and PLK1 inh -11.7.
Screening CC1N(O)C(C)(C)C(c2ccccc2)=[N+]1[O-] (centres undefined) returned HIV Rev-RRE inh 8.8, PLK1 PBD inh -3.1, EphB4 ephrin blk 4.3 and PLK1 inh -7.3.
COCCNC(=O)C1CC(c2cccc([N+](=O)[O-])c2)=NO1 (centres undefined) was read as PostGolgi yeast -2.8, HIV Rev-RRE inh 11.0, PostGolgi ctrl 18.2, PLK1 PBD inh -4.7, EphB4 ephrin blk 0.3 and PLK1 inh -10.8.
`O=C(NC(=S)Nc1ccc(Cl)cn1)C(c1ccccc1)c1ccccc1` gave PostGolgi yeast 29.5, HIV Rev-RRE inh 6.6, PostGolgi ctrl 33.6*, PLK1 PBD inh 18.4, EphB4 ephrin blk 5.6 and PLK1 inh -9.3.
For O=C(CSCc1ccc(Br)cc1)Nc1ccc(S(=O)(=O)N2CCOCC2)cc1 the results were PostGolgi yeast 1.0, HIV Rev-RRE inh 6.7, PostGolgi ctrl 18.6, PLK1 PBD inh -7.0, EphB4 ephrin blk 0.9 and PLK1 inh -9.6.
For CC(C)N1C(=O)CC(Nc2ccc(N3CCOCC3)cc2)C1=O (centres undefined) the results were PostGolgi yeast 12.8, HIV Rev-RRE inh -1.3, PostGolgi ctrl -2.0, PLK1 PBD inh 17.6, EphB4 ephrin blk -8.8 and PLK1 inh 1.1.
O=C(N/N=C/c1ccc([N+](=O)[O-])o1)c1cc(-c2cccc(Br)c2)nc2ccccc12 was read as PostGolgi yeast 102.5*, HIV Rev-RRE inh 8.3, PostGolgi ctrl 35.6*, PLK1 PBD inh 11.4, EphB4 ephrin blk 7.3 and PLK1 inh -15.8.
For O=C(CSc1ccccc1Cl)N1CCC(c2nc3ccccc3s2)CC1 the results were PostGolgi yeast 13.0, HIV Rev-RRE inh -3.3, PostGolgi ctrl 63.6*, PLK1 PBD inh 16.4, EphB4 ephrin blk -9.4 and PLK1 inh -6.9.
COc1ccccc1CNC(=O)c1csc(Cc2ccc(Cl)cc2)n1 was read as PostGolgi yeast -2.6, HIV Rev-RRE inh 11.3, PostGolgi ctrl 56.2*, PLK1 PBD inh 11.7, EphB4 ephrin blk 1.0 and PLK1 inh -8.3.
